Bioassay records (PubChem BioAssay)
Compounds with a hit are over-represented: about 4.2% of the library has one in this group of screens.
SKKanGAS inh: S. pyogenes SKKanGAS growth inhibitors in kanamycin, primary screen, streptokinase expression inhibitor project, SKKanGAS strain, BacTiter-Glo luminescence; inhibition, % at 7.5 µM; AID 1662, 2009; 300,000 compounds, 1.3% hits; 6 h;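 active = mean replicate score, as percent of positive control median, at least 50; inconclusive = mean below 50 but one replicate at or above 50; inactive = mean and every replicate below 50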;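 note: strain carries kanamycin resistance gene driven by streptokinase promoter and grows in 40 µg/ml kanamycin; loss of luminescence reflects streptokinase promoter inhibition or plain growth inhibition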
Autophagy HCS: autophagy modulators in MEF cells, primary screen, imaging, high-content, MEF GFP-LC3; MEF GFP-LC3 puncta imaging; test concentration mostly 10 µM; calls only at 10 µM (by protocol); 190,000 compounds, 0.98% hits;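 active = percentage of spot-positive cells more than 3 SD above its plate mean, without a fluorescence outlier flag or 80% toxicity; inconclusive = no clear call, values can overlap the other calls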
Rad51 HR inh: human RAD51 strand exchange inhibitors, primary screen, biochemical, fluorescence | DNA repair protein RAD51 homolog 1 (Homo sapiens), Q06609 | hRad51 DNA strand exchange, fluorescence dequenching | inhibition, % at 10 µM | 200,000 compounds, 0.085% hits | AID 1385, 2008;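 active = inhibition above 40% at the single screening dose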
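Material: human Rad51–ssDNA filaments; Probe or stimulus: labelled 47-mer dsDNA for strand exchange; Doses: single 10 µM dose; Incubation: 37 °C 15-min filament assembly, 30-min compound preincubation, 15-min exchange; Technique: FRET fluorescence dequenching, excitation 485 nm, emission 520 nm; Measure: Fluorescence-based percent inhibition, control- and blank-normalised; Benchmarks: plate control and blank wells.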
Ins promoter up: insulin promoter activators in MIN6 cells, imaging, high-content screening, mouse beta cells; MIN6 insulin promoter-GFP reporter; hits give high values; z-score at 5 µM; 190,000 compounds, 0.3% hits; AID 1625, 2009;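 active = z-score above 3 at 5 µM with at least 500 cells counted in the well; inconclusive = wells under 500 cells, flagged as cytotoxic or low count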
WT yeast gro inh: growth inhibition of WT strain, primary screen, mitochondrial fusion inhibitor project, WT and mutant strains, chemical genetic | mitochondrial fusion phenotypic screen | 190,000 compounds, 2.1% hits | inhibition, % at 10 µM; in the data active = inhibition above about 58%; tested in S. cerevisiae
KCC2 mod: KCC2 cotransporter modulators, thallium flux, primary screen, cell-based, HEK293 KCC2, FluoZin-2 fluorescence, MLSMR; B-score of Tl+ flux slope (higher = more flux/activation; lower = inhibition) at 10 µM; 190,000 compounds, 2.2% hits; Solute carrier family 12 member 5 (Homo sapiens), Q9H2X9; KCC2 cells, thallium flux FluoZin-2 fluorescence;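 active = thallium flux slope and its plate-corrected score both differing from the plate sample mean at a set confidence after two filtering rounds, in either direction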;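 note: slope of fluorescence scaled to starting intensity during 10 to 20 s after thallium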
Target sequence (Q9H2X9 whole entry, looked up): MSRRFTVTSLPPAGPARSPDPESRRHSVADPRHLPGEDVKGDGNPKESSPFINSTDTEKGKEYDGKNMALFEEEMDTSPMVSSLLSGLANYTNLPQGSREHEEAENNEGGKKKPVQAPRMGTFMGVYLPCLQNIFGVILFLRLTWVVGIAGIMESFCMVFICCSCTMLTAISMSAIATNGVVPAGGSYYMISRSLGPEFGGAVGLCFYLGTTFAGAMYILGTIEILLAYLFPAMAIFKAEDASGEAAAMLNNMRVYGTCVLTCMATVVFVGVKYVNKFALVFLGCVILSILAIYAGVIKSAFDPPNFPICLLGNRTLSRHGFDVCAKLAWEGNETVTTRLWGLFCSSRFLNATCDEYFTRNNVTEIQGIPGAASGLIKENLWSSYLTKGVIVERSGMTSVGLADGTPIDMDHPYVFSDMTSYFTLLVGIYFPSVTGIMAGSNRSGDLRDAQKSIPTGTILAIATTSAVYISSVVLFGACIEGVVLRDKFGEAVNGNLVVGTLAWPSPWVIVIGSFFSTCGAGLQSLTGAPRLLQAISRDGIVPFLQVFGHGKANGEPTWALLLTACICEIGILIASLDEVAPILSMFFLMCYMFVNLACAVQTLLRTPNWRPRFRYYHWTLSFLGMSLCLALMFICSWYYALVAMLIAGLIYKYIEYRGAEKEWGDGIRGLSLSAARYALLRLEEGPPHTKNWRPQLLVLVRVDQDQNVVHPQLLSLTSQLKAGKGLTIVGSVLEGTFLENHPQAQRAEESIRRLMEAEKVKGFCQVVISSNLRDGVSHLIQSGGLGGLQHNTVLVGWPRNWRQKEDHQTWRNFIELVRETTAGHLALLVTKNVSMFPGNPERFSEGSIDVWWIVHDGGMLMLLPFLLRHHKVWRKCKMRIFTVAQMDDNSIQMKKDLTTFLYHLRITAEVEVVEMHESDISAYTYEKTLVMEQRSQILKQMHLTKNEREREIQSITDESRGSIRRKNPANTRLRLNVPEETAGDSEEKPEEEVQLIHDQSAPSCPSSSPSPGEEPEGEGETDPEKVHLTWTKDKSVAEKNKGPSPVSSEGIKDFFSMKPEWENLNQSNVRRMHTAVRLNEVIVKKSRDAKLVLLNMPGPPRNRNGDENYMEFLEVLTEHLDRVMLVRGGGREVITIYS
Hits are given with their value; i = inactive; ? = inconclusive; nt = no result given; + = active, no number.

SMILES | SKKanGAS inh | Autophagy HCS | Rad51 HR inh | Ins promoter up | WT yeast gro inh | KCC2 mod
COC(=O)c1ccc2c(=O)[nH]c(CSc3nc(C)cs3)nc2c1 | i | + | i | i | i | i
C/C=C(/C(=C/C)c1ccc(O)cc1)c1ccc(O)cc1 | i | i | i | nt | 63 | i
CCN(CC)c1ccc(-c2nn3c(-c4n[nH]c5c4CCC5)nnc3s2)cc1 | 85.4 | i | i | i | i | i
COC(=O)[C@H]1[C@H](CCc2ccccc2)NC(=O)N(Cc2ccccc2)[C@@H]1C | 73 | nt | i | nt | nt | nt
Cc1ccc(-c2ccc(=O)n(CC(=O)NCCN(CC(C)C)CC(C)C)n2)cc1 | i | nt | nt | nt | nt | nt
Cc1nc(-n2[nH]c3c(c2=O)CCCC3)[nH]c(=O)c1Cc1ccccc1 | 95 | + | i | nt | i | nt
COc1ccc(CC(NC(C)=O)C(=O)NC2CCN(C(=O)C3CCCCC3)CC2)cc1OC (stereo not drawn) | i | nt | nt | nt | nt | nt
COc1ccc(NC(=O)CN2CCN(C(=S)NC3CCCC3)CC2)cc1 | i | nt | i | i | nt | i
O=C(COC(=O)c1ccncc1)Nc1cc(Cl)ccc1Cl | i | i | i | i | i | nt
CCCCNCC#CCOc1cc(C)ccc1C(C)C | i | i | i | i | 74 | i
CCCCn1c(-c2csc3c2CCCC3)n[nH]c1=S | i | i | i | i | i | 2.98
COc1ccc(NC(=S)N2CCC(NC(=O)c3ccco3)CC2)cc1 | i | nt | nt | nt | nt | nt
CC(C)c1ccc(OCC(=O)NNC(=S)NC(=O)C2CC2)cc1 | 95.8 | nt | nt | nt | nt | nt
CC(C)Cc1csc(NC(=O)c2ccc(Br)cc2)c1C(=O)O | 70 | nt | i | i | nt | nt
O=C(O)c1ccc(Nc2nc(-c3ccccc3)nc3ccccc23)cc1 | i | nt | nt | nt | nt | nt
COc1cccc(C(=O)NC(=S)Nc2ccc3c4c(cccc24)CC3)c1 | i | i | i | i | i | 5
Cc1ccc(C(=O)O)cc1NC(=S)NC(=O)c1ccc(-c2ccccc2)cc1 | i | i | i | nt | i | i
CC1CCCN(S(=O)(=O)c2ccc(NC(=O)C3CC(=O)N(c4ccccc4)C3)cc2)C1 (stereo not drawn) | i | nt | nt | nt | nt | nt
COc1ccc2cc(C(=O)C3CCCN(Cc4cccc(C)n4)C3)ccc2c1 (stereo not drawn) | 79.1 | i | i | i | i | i
CCN(CC)c1ccc(C(=S)NC2CCCCC2)cc1 | i | i | i | i | 73.4 | i
Cc1c(Cl)cccc1Nc1nc(N)nc(CSc2nc3ccccc3s2)n1 | i | i | i | i | 72 | i
Cc1cccc(OCCCOc2cccc3cccnc23)c1C | 58 | i | i | i | i | nt
O=c1[nH][nH]c(=S)n1-c1ccccc1C(F)(F)F | nt | nt | i | i | nt | i
CC(C)C(C(=O)Nc1ccncc1)c1ccc(Cl)cc1 (stereo not drawn) | i | nt | nt | nt | nt | nt
COc1ccccc1/C=C\C=N\n1c(-c2ccc(Cl)cc2Cl)n[nH]c1=S | i | i | nt | i | 65 | i
SMILES | SKKanGAS inh | Autophagy HCS | Rad51 HR inh | Ins promoter up | WT yeast gro inh | KCC2 mod
CC(C)(Oc1ccc(Cl)cc1)C(=O)NC1=NN(c2ccccc2)C(=O)C1 | 94.5 | i | i | i | i | i
Cc1ccc(NC(=O)CSCc2cc(=O)n3cc(C)sc3n2)cc1 | i | nt | nt | nt | nt | nt
C=CCn1c(SCC(=O)Nc2ccc3c(c2)OCO3)nc2ccccc2c1=O | i | i | i | i | i | i
CCCCCCc1nc2ccccc2c(=O)n1NC(=O)c1c(O)c2cccc3c2n(c1=O)CC3 | nt | i | nt | nt | nt | i
CCOCc1cc(=O)[nH]c(SC)n1 | i | nt | i | i | nt | i
NC(=S)N/N=C/c1ccc(-c2cc(Cl)cc(Cl)c2)o1 | i | i | i | i | i | i
CCOC(=O)C1CCN(C(=O)c2ccco2)CC1 | nt | i | 76 | i | i | i
Cc1ccc(C)c(N2CCN(C(=S)Nc3ccc4nc(N5CCOCC5)cc(C)c4c3)CC2)c1 | i | i | i | i | i | i
CCC(=O)N1CCN(c2ccccc2NC(=O)COc2cccc(C)c2)CC1 | i | i | i | i | i | 13.1
Cc1cc2ccccn2c1C(=O)c1ccc([N+](=O)[O-])o1 | i | + | i | i | i | i
Cc1cc(NC(=O)/C(C#N)=C/c2ccco2)n(-c2ccccc2)n1 | i | i | i | i | i | i
CCOc1ccc(-n2c(C)cc(/C=C3/C(=N)N4C(=NC3=O)SN=C4S(C)(=O)=O)c2C)cc1 | 84 | i | i | i | i | i
C=CCn1c(COc2ccccc2)nnc1SC(C)C(=O)N/N=C/c1cc(Cl)ccc1O (stereo not drawn) | 105 | i | i | i | i | i
Cc1cc(C)c2nc(N3CCC(C(=O)NCCCN4CC(C)CC(C)C4)CC3)sc2c1 (stereo not drawn) | i | + | i | i | 69 | i
CCOC(=O)c1cc(S(=O)(=O)NCC2CCN(Cc3cccc(C)c3)CC2)cn1C | i | nt | nt | nt | nt | nt
CCCn1c(SCC(=O)NCCc2ccccc2)nnc1C(C)C | i | nt | i | i | nt | i
N#C/C(=C\c1ccccc1[N+](=O)[O-])C(=O)NC1CCCCC1 | i | i | i | i | 58 | i
Cn1c(SCc2ccccc2C#N)nnc1-c1ccncc1 | i | nt | nt | nt | nt | nt
COCCn1c(=S)[nH]c2sc3c(c2c1=O)CCC(C)C3 (stereo not drawn) | i | nt | nt | nt | nt | nt
c1ccc(CSc2ncnc3c2cnn3Cc2ccccc2)cc1 | i | i | i | i | 67.5 | i
O=C(CNC(=S)NC(=O)c1ccco1)c1ccccc1 | i | i | i | i | i | 5.46
Cc1ccc(C(=O)c2ccccc2C(=O)Nc2ccccc2)cc1 | i | nt | nt | nt | nt | nt
COc1ccc(CCNC(=O)c2ccc3nc(N4CCCCC4)sc3c2)cc1OC | i | nt | nt | nt | nt | nt
CCCC(C)NC(=S)Nc1cc(C)cc(C)c1 (stereo not drawn) | i | i | i | i | 73 | i
CCOC(=O)c1ccc(NC(=S)N2CCSC2c2ccc(Cl)cc2)cc1 (stereo not drawn) | i | i | i | i | 60 | i
Cc1c(C(=O)Nc2ccc(Cl)cc2)c2ccccn2c1C(=O)c1ccc([N+](=O)[O-])cc1 | i | + | i | i | i | i
N=c1sccn1CC(=O)Nc1cc(Cl)ccc1[N+](=O)[O-] | i | + | i | i | i | i
